Broadly, the pKa is the negative logarithm of the acid dissociation constant. Read a low pKa as a group that gives up its proton readily. A word on the IC50: it is the concentration at which inhibition is half-maximal. Low values mean inhibition by little substance, high ones a need for much substance. Usually inhibition stands for the percentage by which the read-out fell short of the control. Higher therefore signals strong suppression.

Data set [1] can be described thus: Dissociation constant (pKa). The class given is physicochemical. In outline: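 Measured in water at 23 °C from UV absorbance versus pH, using a pH meter calibrated with pH 5, 7 and 9 buffers. pH was stepped with 6 N HCl or NaOH to give 7–15 readings spanning the expected pKa, at 2–4 wavelengths with flow stopped. Spectra at pH 3 and 10 checked for decomposition. Simplex curve fit gave the pKa, reported as mean ± SD across wavelengths.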

The species named for a further data set is Rattus norvegicus. Description: Tested for inhibition of NMDA-induced cyclic GMP increase in rat cerebellar slices. Format: functional.
The target in data set [2] is Glutamate receptor ionotropic, kainate (Rattus norvegicus) (UniProt P22756+Q01812+P42260+P42264+Q63273). Put plainly: Inhibition at Ionotropic glutamate receptor kainate was determined at a concentration of 200 uM in rat cerebellar slices.
A short description of data set [3]: Potentiometric pKa(in 25 mL of water) of the compound. The class given is physicochemical.
The nature of data set [4]: potentiometric pKa(in 25 mL of 1 M NaCl) of the compound. The class given is physicochemical.

`c1ccc(CSc2ncc[nH]2)cc1`: in data set [1], the pKa turned out to be 11.6.

`Oc1n[nH]c(SCc2ccccc2)n1` displayed a pKa in data set [1] of 7.85. Take `NC(CCCSc1ccccc1O)C(=O)O` (stereo not drawn): in the data set listed under Rattus norvegicus, the IC50 is > 10000 µM. In data set [1], `[O-][S+](Cc1ccccc1)c1c[nH]nn1` (stereo not drawn) displayed a pKa of 6.09.

In turn, `O=S(=O)(Cc1ccccc1)c1ncc[nH]1` showed a pKa in data set [1] of 8.67. `c1ccc(CSc2c[nH]nn2)cc1` registered a pKa in data set [1] of 8.2. In data set [1], `[O-][S+](Cc1ccccc1)c1nc(O)n[nH]1` (stereo not drawn) came in with a pKa of 5.2. As for `O=S(=O)(Cc1ccccc1)c1nc[nH]n1`, the pKa in data set [1] is 6.23. `NC(CCCCCS(=O)(=O)c1ccccc1O)C(=O)O` (stereo not drawn) gave a pKa in data set [1] of 7.38. Further, in the data set filed under Rattus norvegicus, the IC50 was > 10000 µM. The compound `c1ccc(CSc2nc[nH]n2)cc1` showed a pKa in data set [1] of 9.5. In turn, `Nc1ccccc1SCCCCCC(N)C(=O)O` (stereo not drawn) displayed an inhibition in data set [2] of 20%. In the data set listed under Rattus norvegicus, the midpoint of inhibition, the IC50, lay at 140 µM. The compound `NC(CCCCCSc1ccccc1O)C(=O)O` (stereo not drawn) registered a pKa in data set [1] of 9.35. In addition, the IC50 in the data set listed under Rattus norvegicus worked out at 310 µM. As for `NC(CCCCCP(=O)(O)O)C(=O)O` (stereo not drawn) [AP-7], the pKa in data set [3] was 7.72; in data set [1], 2.64; in data set [4] it was 9.84. The IC50 in the data set filed under Rattus norvegicus worked out at 35 µM. In data set [1], `NC(CCCCCSc1cc(Cl)ccc1O)C(=O)O` (stereo not drawn) registered a pKa of 8.55. In the data set filed under Rattus norvegicus, half-maximal inhibition (IC50) was put at 220 µM. Turning to `N[C@H](CCCCSc1cc(Cl)ccc1O)C(=O)O`, the IC50 in the data set filed under Rattus norvegicus is > 10000 µM. Turning to `O=S(=O)(Cc1ccccc1)c1nc(O)n[nH]1`, the pKa in data set [1] amounted to 4.79. With `O=S(=O)(Cc1ccccc1)c1c[nH]nn1`, the pKa in data set [1] turned out to be 5.15.

For the compound `[O-][S+](Cc1ccccc1)c1ncc[nH]1` (stereo not drawn), the pKa in data set [1] came out at 9.8. Compound `[O-][S+](Cc1ccccc1)c1nc[nH]n1` (stereo not drawn) displayed a pKa in data set [1] of 7.38. In the case of `NC(CCCSc1cc(Cl)ccc1O)C(=O)O` (stereo not drawn), in the data set filed under Rattus norvegicus, it took 260 µM to reach half-maximal inhibition (IC50). As to `NC(CCCCC[S+]([O-])c1ccccc1O)C(=O)O` (stereo not drawn), in the data set filed under Rattus norvegicus, the IC50 is > 10000 µM.

The values are drawn from ChEMBL document CHEMBL1125079, “A unified approach to systematic isosteric substitution for acidic groups and application to NMDA antagonists related to 2-amino-7-phosphonoheptanoate” (J Med Chem, 1990).
